Like-named read-outs stand apart in the source and are kept apart here.
Assays:
[1] = Unbound fraction in humans; type: in vitro ADME; conditions: human, plasma
pAkt (serine 473) = type: in vivo, mice
pAkt [2] = conditions: patients, doses ≥ 16 mg; cited from earlier work
[3] = tested on: 786-O human renal cell adenocarcinoma (RCC) xenografts; test: Integrated PK–PD–efficacy model, tumor volume in 786-O xenograft mice; type: in vivo; conditions: 786-O xenografts
Procedure, shortened: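 Female beige nude XID mice bearing subcutaneous 786-O tumour fragments. Grouped at 100–300 mm3 (mean 181 mm3). Dosed PO QD for 17 days in MCT (0.5% methylcellulose, 0.2% Tween 80), vehicle or 0.008–11 mg/kg, n = 6. Caliper volumes taken pre-dose and at 72–408 h. Inhibition predicted from mouse PK and PK–PD models. All groups fitted simultaneously to growth/shrinkage model with sigmoid Ks.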

[4] = Patient population pharmacokinetic model; type: in vivo, human
Procedure, shortened: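 Phase 1 3+3 dose-escalation patients. Single oral dose on day 1, 1-week washout, then QD, 3-weeks-on/1-week-off, or QW. Plasma sampled intensively in cycle 1 and pre-dose in later cycles. Assayed by LC–MS/MS (LLOQ 0.5 ng/mL). Two-compartment nonlinear mixed-effects model with first-order absorption, exponential IIV and proportional residual error, fitted in NONMEM.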

pAkt [5] = type: in vivo, human; conditions: patients
Procedure, shortened: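 Blood drawn pre-dose and 1, 3, 8 and 24 h post-dose on day 1 from phase 1 patients (n = 37). pAkt in platelet-rich plasma measured by MSD assay and expressed as % of baseline. Concentrations predicted from individual population-PK parameters. Indirect response model (inhibition of pAkt formation) fitted, with Imax and γ1 fixed at 1, proportional error and IIV on IC50.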

advanced solid tumors = type: in vivo, human
Procedure, shortened: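 Phase 1 dose-escalation patients with advanced solid tumours or NHL, oral 2–200 mg (QD, 3-weeks-on/1-week-off, or QW). Lesions imaged by CT or MRI at baseline, after cycles 1 and 2, then every two cycles. Tumour size linked to predicted %pAkt inhibition via growth/shrinkage model with sigmoid Ks. Individual PK and dosing records used, with individual or typical IC50. All doses fitted simultaneously.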

[6] = Mouse pharmacokinetic model; type: in vivo, mice
Procedure, shortened: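 Mean plasma concentration–time data from nude mice given single oral 1, 5 or 10 mg/kg (n = 27 per dose), taken from earlier work. Sampling pre-dose and at 0.083–24 h. Linear one-compartment model with first-order oral absorption fitted simultaneously across doses to estimate ka, CL/F and V/F, with RSE%.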

Unbound fraction in mice = type: in vitro ADME; conditions: mouse, plasma
786-O cell line = conditions: in vitro, cancer cell lines; cited from earlier work
Gli mRNA = conditions: preclinical models of the hedgehog pathway; cited from earlier work
[7] = nude mice, single PO 1, 5 and 10 mg/kg, one-compartment model

For `Cc1c(CN2CCN(C(=O)[C@H](C)O)CC2)sc2c(N3CCOCC3)nc(-c3cnc(N)nc3)nc12` [apitolisib], the fraction unbound [1] was 0.388, the “pAkt reduction in tumor” value (pAkt (serine 473); 786-O tumor-bearing mice, single oral 0.3 mg/kg) was “very weak” and the “duration of sustained pAkt suppression in tumor” value (pAkt (serine 473); 786-O tumor-bearing mice, single oral 3 mg/kg) was 6 h. For the same molecule, the “duration of sustained pAkt suppression in tumor” value (pAkt (serine 473); 786-O tumor-bearing mice, single oral 10 mg/kg) was 12 h, the “effect on pAkt in tumors across doses” value (pAkt (serine 473); 786-O tumor-bearing mice, single oral 0.3, 3 and 10 mg/kg) was “dose-dependent decrease” and the “kin (rate of biomarker production)” value (pAkt (serine 473); 786-O xenograft mice, tumor tissue pAkt) was 88,698 %/h. For the same molecule, the “Imax (maximum inhibition of %pAkt)” value (pAkt (serine 473); 786-O xenograft mice, fixed in model) was 1 (fix), the “kout (first-order rate constant describing biomarker loss)” value (pAkt (serine 473); 786-O xenograft mice, kout = kin/%pAkt(0), baseline 100%) was 886.98 h⁻¹ and the “reduction in platelet-rich plasma PD markers, including pAkt” value (pAkt [2]) was ≥ 90%. For the same molecule, the “Kmax (maximum value of tumor shrinkage rate constant Ks)” value [3] was 0.0194 h⁻¹, the “Kg (net tumor growth rate constant)” value ([3]; QD PO 17 days, 0.008–11 mg/kg) was 0.0057 h⁻¹ and the “KI50 (I where Ks is 50% of Kmax)” value ([3]; pAkt in tumor tissue) was 67.2 %pAKT inhibition. The “constant pAkt inhibition necessary to achieve tumor stasis (Ks = Kg)” value ([3]; tumor tissue pAkt) was 61%, the k el ([4]; human, plasma, oral) was 2.78e-05 s⁻¹ and the CL/F ([4]; human, plasma, po) was 5.07 mL/min/kg. For the same molecule, the “body-weight-normalized apparent volume of the central compartment (V1/F)” value ([4]; patients, assuming reference body weight of 70 kg) was 3.01 L/kg, the “absorption lagged time estimate (RSE%)” value ([4]; patients, n = 146, oral dosing) was 0.465 (0.43%) h and the “absorption rate constant (ka), population typical value (RSE%)” value ([4]; patients, n = 146, oral dosing) was 3.35 (16.8%) h^−1. The “apparent intercompartmental clearance (CLd/F), population typical value (RSE%)” value ([4]; patients, n = 146, oral dosing) was 5.93 (8.53%) L/h, the “apparent oral clearance (CL/F), population typical value (RSE%)” value ([4]; patients, n = 146, oral dosing, two-compartment model) was 21.3 (4.28%) L/h and the “kin (rate of biomarker production)” value (pAkt [5]; platelet-rich plasma pAkt) was 88,699 %/h. For the same molecule, the “effect on pAkt in plasma with increasing doses” value (pAkt [5]; platelet-rich plasma, 2–70 mg) was “dose-dependent decrease”, the “peak suppression of the platelet pAkt” value (pAkt [5]; platelet-rich plasma, doses ≥ 12 mg) was 90% and the “Imax (maximum inhibition of %pAkt)” value (pAkt [5]; fixed in model) was 1 (fix). For the same molecule, the “kout (first-order rate constant describing biomarker loss)” value (pAkt [5]; kout = kin/%pAkt(0), baseline 100%) was 886.99 h⁻¹, the “Kmax (maximum value of tumor shrinkage rate constant Ks)” value (advanced solid tumors; patients with advanced solid tumors) was 0.0142 1/week and the “Kg (net tumor growth rate constant)” value (advanced solid tumors; patients with advanced solid tumors, 2–200 mg) was 0.0097 1/week. For the same molecule, the “KI50 (I where Ks is 50% of Kmax)” value (advanced solid tumors; patients, pAkt in surrogate plasma) was 58.0 %pAKT inhibition, the “constant pAkt inhibition necessary to achieve tumor stasis (Ks = Kg)” value (advanced solid tumors; patients, platelet-rich plasma pAkt) was 65% and the “linearity of pharmacokinetics over the range of doses tested” value ([6]; mice, PO 1, 5 and 10 mg/kg) was “linear”. The “absorption rate constant (ka), estimate (RSE%)” value [6, 7] was 1.1 (36.4%) h^−1, the “apparent volume of distribution after oral dosing (V/F), estimate (RSE%)” value [6, 7] was 1.13 (17.3%) L/kg and the k el ([6]; nude, mouse, plasma, oral) was 8.33e-05 s⁻¹. The fraction unbound (Unbound fraction in mice) was 0.294 and the “responsiveness of 786-O cell line compared with other tumor types such as MCF-7” value (786-O cell line) was “less responsive”.

In the case of `CS(=O)(=O)c1ccc(C(=O)Nc2ccc(Cl)c(-c3ccccn3)c2)c(Cl)c1` [vismodegib], the “minimum Gli mRNA inhibition needed for tumor growth inhibition” value (Gli mRNA) is listed as ~50%.

Source: article PMC11315854 (Drugs in R&D, 2024)
